From ChEMBL document CHEMBL1145520, “RAS-RAF-MEK-dependent oxidative cell death involving voltage-dependent anion channels” (Nature, 2007)
Activity calls are given as the source filed them. The rule behind the calls is not given here.

How the values were obtained:
[1] = system: BJ; assay: Antitumor activity against human BJ cells expressing TERT, LT, ST and RAS G12V mutant genes assessed as survival relative to control; format: functional
[2] = system: HT-1080; assay: Antitumor activity against human HT1080 cells assessed as survival relative to control; format: functional
[3] = system: BJ; assay: Induction of cell death in human BJ cells expressing TERT, LT, ST and RAS G12V mutant genes cells at 9 uM; format: functional, cell-based
[4] = system: BJ; assay: Induction of cytochrome c release in cytosolic fraction of human BJ cell expressing TERT, LT, ST and RAS G12V mutant genes at 1 uM; format: functional, cell-based
Method in brief: (§1)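 BJ-TERT/LT/ST/RASV12 cells (3 × 10^6 per dish, overnight at 37 °C, 5% CO2) treated with staurosporine 1 µM for 6 h. Cells swollen on ice 15 min in sucrose/HEPES pH 7.5 buffer, lysed through 25-gauge needle. Nuclei removed at 400g, mitochondria pelleted at 10,500g. Cytosolic supernatant and mitochondrial pellet probed for cytochrome c by western blot.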

[5] = system: BJ; assay: Induction of mitochondrial structural integrity loss in human BJ cells expressing TERT, LT, ST and RAS G12V mutant genes cells at 1 uM after 5 hrs; format: functional, cell-based
Method in brief: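 Mitochondria of BJ-TERT/LT/ST/RASV12 cells examined by transmission electron microscopy after staurosporine 1 µM for 5 h. Fixed in 2.5% glutaraldehyde in Sorenson's buffer pH 7.2, post-fixed in 1% OsO4, block-stained with tannic acid, resin-embedded. Thin sections stained with uranyl acetate and lead citrate.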

[6] = system: BJ; assay: Induction of cytochrome c release in mitochondrial fraction of human BJ cell expressing TERT, LT, ST and RAS G12V mutant genes at 1 uM; format: functional, cell-based; method in brief: as §1

SMILES | Survival [1] | Survival [2] | other results
N#CC(=C(/N)Sc1ccccc1N)/C(C#N)=C(\N)Sc1ccccc1N | 82% | 17% | –
CC(C)NC(=O)N(CCN1CCN(C(=O)COc2ccc(Cl)cc2)CC1)Cc1ccc(F)cc1 | – | – | IC50 [3]: 10 µM
CN[C@@H]1C[C@H]2O[C@@](C)([C@@H]1OC)n1c3ccccc3c3c4c(c5c6ccccc6n2c5c31)C(=O)NC4 | – | – | Activity [4]: Active; Activity [5]: inactive; Activity [6]: Active
COc1cccc(-c2cc(=O)c3ccccc3o2)c1N | 78% | 26% | –
